Measured values as given in ChEMBL document CHEMBL4325860, “Synthesis of novel 2-(1-adamantanylcarboxamido)thiophene derivatives. Selective cannabinoid type 2 (CB2) receptor agonists as potential agents for the treatment of skin inflammatory disease” (Eur J Med Chem, 2019).
Active and inactive are the calls of the source. The rule behind the calls is not given here.

Key:
Cannabinoid receptor 2 [1] = target: T1, Cannabinoid receptor 2 (Homo sapiens, UniProt P34972); test: Displacement of [3H]CP55940 from recombinant human CB2R expressed in HEK293 cell membranes measured after 90 mins
T1 sequence (P34972 whole entry): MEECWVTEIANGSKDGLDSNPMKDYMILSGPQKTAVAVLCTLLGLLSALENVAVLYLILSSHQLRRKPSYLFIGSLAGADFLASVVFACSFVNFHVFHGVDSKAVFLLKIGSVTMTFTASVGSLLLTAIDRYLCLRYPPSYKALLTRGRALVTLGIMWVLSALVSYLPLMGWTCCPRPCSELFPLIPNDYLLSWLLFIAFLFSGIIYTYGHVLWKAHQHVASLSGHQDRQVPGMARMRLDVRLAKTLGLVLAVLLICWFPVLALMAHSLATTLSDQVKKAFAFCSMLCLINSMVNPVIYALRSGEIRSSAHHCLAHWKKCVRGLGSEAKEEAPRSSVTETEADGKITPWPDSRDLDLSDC

Cannabinoid receptor 2 [2] = target: T1, Cannabinoid receptor 2; test: Agonist activity at recombinant human CB2R expressed in CHOK1 cells assessed as inhibition of NKH477-stimulated intracellular cAMP levels preincubated for 15 mins followed by CB2R agonist JWH133 addition and measured after 30 mins by chemiluminescent assay; assay type: functional, cell-based
Cannabinoid receptor 2 [3] = target: T1, Cannabinoid receptor 2; test: Activity at recombinant human CB2R expressed in CHOK1 cells assessed as effect on basal intracellular cAMP levels at higher concentration measured after 30 mins by chemiluminescent assay; assay type: functional, cell-based
Cannabinoid receptor 2 [4] = target: T1, Cannabinoid receptor 2; test: Displacement of [3H]CP55940 from recombinant human CB2R expressed in HEK293 cell membranes at 10 uM measured after 90 mins relative to control
Homo sapiens = organism: Homo sapiens; test: Selectivity index, ratio of Ki for displacement of [3H]CP55940 from recombinant human CB1R expressed in HEK293 cell membranes to Ki for displacement of [3H]CP55940 from recombinant human CB2R expressed in HEK293 cell membranes
Method in brief: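 Competition binding on membranes of HEK cells transfected with human CB1R or CB2R, radioligand [³H]CP-55,940. Ki from at least three separate experiments run in duplicate, reported as mean. Selectivity index = Ki(CB1R)/Ki(CB2R).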

Cannabinoid receptor 2 [5] = target: T1, Cannabinoid receptor 2; test: Agonist activity at recombinant human CB2R expressed in CHOK1 cells assessed as inhibition of NKH477-stimulated intracellular cAMP levels after 30 mins by chemiluminescent assay; assay type: functional, cell-based
Method in brief: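 cAMP Hunter enzyme fragment complementation assay with chemiluminescent detection, in stable CHO cells expressing human CB2R, stimulated with NKH-477. Concentration-response curves. Response normalized with NKH-477 alone as 100%. Mean ± SEM of three independent experiments run in triplicate.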

Cannabinoid receptor 1 = Cannabinoid receptor 1 (Homo sapiens, UniProt P21554); test: Displacement of [3H]CP55940 from recombinant human CB1R expressed in HEK293 cell membranes measured after 90 mins
Sequence of Cannabinoid receptor 1 (P21554 whole entry): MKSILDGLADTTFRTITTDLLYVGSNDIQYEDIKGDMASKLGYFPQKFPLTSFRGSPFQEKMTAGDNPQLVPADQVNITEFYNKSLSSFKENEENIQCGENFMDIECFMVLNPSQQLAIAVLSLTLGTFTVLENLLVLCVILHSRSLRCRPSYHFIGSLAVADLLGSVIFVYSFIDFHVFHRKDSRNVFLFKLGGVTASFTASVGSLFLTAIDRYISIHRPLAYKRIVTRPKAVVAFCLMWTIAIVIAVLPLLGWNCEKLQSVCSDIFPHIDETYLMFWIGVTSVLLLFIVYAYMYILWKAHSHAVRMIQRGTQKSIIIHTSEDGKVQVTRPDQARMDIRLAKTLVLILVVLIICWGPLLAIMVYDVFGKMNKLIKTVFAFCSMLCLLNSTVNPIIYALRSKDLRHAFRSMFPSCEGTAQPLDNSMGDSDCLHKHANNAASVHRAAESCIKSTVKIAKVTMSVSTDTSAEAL

[6] = target: Cannabinoid receptor 1 (CB1R) (Homo sapiens, UniProt P21554); test: Displacement of [3H]CP55940 from recombinant human CB1R expressed in HEK293 cell membranes at 10 uM measured after 90 mins relative to control; settings: membranes of HEK293 cells expressing recombinant human CB1R, probe [3H]CP55940
Sequence of Cannabinoid receptor 1 (CB1R) (P21554 whole entry): as above

HaCaT [7] = test: Antiinflammatory activity in human HaCaT cells assessed as inhibition of polyinosinic polycytidylic acid-stimulated MCP2 release at 10 uM measured after 6 hrs by ELISA; assay type: functional, cell-based
Method in brief: (§1)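 HaCaT keratinocytes stimulated with poly-(I:C) at 100 µg/mL. MCP-2 release measured with test agent at 10 µM, alone or co-incubated with the CB2R antagonist AM630 at 0.1 µM.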

HaCaT [8] = test: Antiinflammatory activity in human HaCaT cells assessed as inhibition of polyinosinic polycytidylic acid-stimulated MCP2 release at 10 uM measured after 6 hrs in presence of CB2R antagonist AM630 by ELISA; assay type: functional, cell-based; method in brief: as §1

SMILES | Ki (Cannabinoid receptor 2 [1]) | inhibition (Cannabinoid receptor 2 [2]) | Activity (Cannabinoid receptor 2 [3]) | inhibition (Cannabinoid receptor 2 [4]) | Ratio Ki (Homo sapiens) | EC50 (Cannabinoid receptor 2 [5]) | Ki (Cannabinoid receptor 1) | inhibition at 1.5 h, 10 µM [6] | inhibition (HaCaT [7]) | inhibition (HaCaT [8])
CCCCc1sc(NC(=O)C23CC4CC(CC(C4)C2)C3)c(C(=O)OC)c1C | 0.00172 µM | inactive | inactive | > 50% | 34 | 1.14 µM | 0.0589 µM | < 50% | – | –
COC(=O)c1nn(C)cc1NC(=O)C12CC3CC(CC(C3)C1)C2 | 0.845 µM | – | – | > 50% | > 11 | – | > 10 µM | < 50% | – | –
CCCc1c(C)sc(NC(=O)C23CC4CC(CC(C4)C2)C3)c1C(=O)OC | – | – | – | > 50% | 257 | – | – | < 50% | – | –
COC(=O)c1c(NC(=O)N2CCOCC2)sc2c1CCCC2 | 2.49 µM | – | – | > 50% | > 4 | – | > 10 µM | < 50% | – | –
COC(=O)c1c(NC(=O)C23CC4CC(CC(C4)C2)C3)sc2c1CCSC2 | 0.0507 µM | – | – | > 50% | > 197 | – | > 10 µM | < 50% | – | –
COC(=O)c1c(C)noc1NC(=O)C12CC3CC(CC(C3)C1)C2 | 0.0647 µM | – | – | > 50% | > 154 | – | > 10 µM | < 50% | – | –
COC(=O)c1c(NC(=O)NC23CC4CC(CC(C4)C2)C3)sc2c1CCCC2 | 0.021 µM | – | – | > 50% | > 477 | – | > 10 µM | < 50% | – | –
COC(=O)c1c(NC(=O)C23CC4CC(CC(C4)C2)C3)sc(C)c1C | 0.00924 µM | inactive | – | > 50% | > 1080 | 0.318 µM | > 10 µM | < 50% | – | –
CCCCCc1sc(NC(=O)C23CC4CC(CC(C4)C2)C3)c(C(=O)OC)c1-c1ccccc1 | 0.00803 µM | – | – | > 50% | 65 | – | 0.519 µM | < 50% | – | –
COC(=O)c1c(NC(=O)Oc2ccccc2)sc2c1CCCC2 | 0.244 µM | – | – | > 50% | > 41 | – | > 10 µM | < 50% | – | –
CCCc1cc(C(=O)OC)c(NC(=O)C23CC4CC(CC(C4)C2)C3)s1 | 0.00721 µM | – | – | > 50% | 186 | – | 1.34 µM | < 50% | – | –
COC(=O)c1c(NC(=O)C23CC4CC(CC(C4)C2)C3)cnn1C | 1.08 µM | – | – | > 50% | > 9 | – | > 10 µM | < 50% | – | –
Cc1ccc(Cn2nc(C(=O)N[C@@H]3C(C)(C)[C@@H]4CC[C@@]3(C)C4)cc2-c2ccc(Cl)c(C)c2)cc1 | – | – | – | – | – | – | – | < 50% | – | –
CCc1c(C)sc(NC(=O)c2ccc(Cl)cc2)c1C(=O)OC | 0.621 µM | – | – | > 50% | > 16 | – | > 10 µM | < 50% | – | –
CCc1c(C)sc(NC(=O)c2ccc(F)cc2)c1C(=O)OC | 0.496 µM | – | – | > 50% | > 20 | – | > 10 µM | < 50% | – | –
COC(=O)c1cccnc1NC(=O)C12CC3CC(CC(C3)C1)C2 | 1.22 µM | – | – | > 50% | > 8 | – | > 10 µM | < 50% | – | –
COC(=O)c1ccsc1NC(=O)C12CC3CC(CC(C3)C1)C2 | 1.32 µM | – | – | > 50% | > 68 | – | > 10 µM | < 50% | – | –
COC(=O)c1cc(-c2ccccc2)sc1NC(=O)C12CC3CC(CC(C3)C1)C2 | 0.00648 µM | – | – | > 50% | > 1540 | – | > 10 µM | < 50% | – | –
COC(=O)c1c(NC(=O)C23CC4CC(CC(C4)C2)C3)sc2c1CCS(=O)(=O)C2 | 1.67 µM | – | – | > 50% | > 6 | – | > 10 µM | < 50% | – | –
COC(=O)c1c(-c2ccccc2)csc1NC(=O)C12CC3CC(CC(C3)C1)C2 | 0.035 µM | – | – | > 50% | > 285 | – | > 10 µM | < 50% | – | –
COc1ccc(C(=O)c2c(C)n(CCN3CCOCC3)c3cc(I)ccc23)cc1 | – | – | – | > 50% | – | – | – | < 50% | – | –
COC(=O)c1c(NC(=O)C23CC4CC(CC(C4)C2)C3)sc2c1CCCC2 | 0.00508 µM | inactive | inactive | > 50% | > 1970 | 1.53 µM | > 10 µM | < 50% | – | –
COC(=O)c1c(NC(=O)N2CCCCC2)sc2c1CCCC2 | 0.196 µM | – | – | > 50% | > 51 | – | > 10 µM | < 50% | – | –
COC(=O)c1[nH]ccc1NC(=O)C12CC3CC(CC(C3)C1)C2 | 2.14 µM | – | – | > 50% | > 4 | – | > 10 µM | < 50% | – | –
CCc1c(C)sc(NC(=O)C23CC4CC(CC(C4)C2)C3)c1C(=O)OC | 0.00246 µM | inactive | – | > 50% | 75 | 0.197 µM | 0.185 µM | < 50% | Active | inactive
CCc1sc(NC(=O)C23CC4CC(CC(C4)C2)C3)c(C(=O)OC)c1C | 0.00592 µM | inactive | – | > 50% | 358 | 0.371 µM | 2.12 µM | < 50% | – | –
COC(=O)c1cc(C)sc1NC(=O)C12CC3CC(CC(C3)C1)C2 | 0.0231 µM | – | – | > 50% | > 433 | – | > 10 µM | < 50% | – | –
